Measurements taken from ChEMBL document CHEMBL5303300, “EUbOPEN Chemogenomics Library - Multiplex” (2023).
Several values for one entry are separate records, joined by “and”; a condition that tells them apart may be missing. Equal values may be shown once.

Key:
Assay type in all cases: toxicity, cell-based
Fibroblast = experiment: Multiplex assay against human fibroblast; conditions: number of replicates 2
Method in brief: (§1)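 Live cells were stained at seeding with Hoechst33342, BioTracker Green Microtubule Cytoskeleton Dye, MitoTracker Red and Annexin V Alexa Fluor 680, then imaged on a CQ1 microscope at 37°C and 5% CO2 after compound addition. CellPathfinder machine-learning gating split cells into Hoechst high-intensity objects or normal cells. Normal cells were split into healthy, pyknosed or fragmented nuclei, and pyknosed cells into mitotic or apoptotic. Tubulin, mitochondrial-mass and membrane-permeability phenotypes are per cents of healthy-nucleus cells.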

HEK-293T = experiment: Multiplex assay against HEK293T; conditions: human, number of replicates 2; method in brief: as §1
U2OS = experiment: Multiplex assay against U2OS; conditions: human, number of replicates 2; method in brief: as §1
[1] = 12 h, 1 µM, compound concentration 1 uM
[2] = 12 h, 10 µM, compound concentration 10 uM
[3] = 24 h, 1 µM, compound concentration 1 uM
[4] = 24 h, 10 µM, compound concentration 10 uM
[5] = 48 h, 1 µM, compound concentration 1 uM
[6] = 48 h, 10 µM, compound concentration 10 uM

## O=S(=O)(c1ccccc1)N(CC(F)(F)F)c1ccc(C(O)(C(F)(F)F)C(F)(F)F)cc1 [T091317]
Fibroblast; [1]
  Population Apoptotic (%): 45% and 27%
  Population Fragmented Nuclei (%): 13% and 11%
  Population Healthy Nuclei (%): 60% and 68%
  Population Hoechst High Intensity Objects (%): 0%
  Population Membrane Permeable-Phenotype (%): 8% and 10%
  Population Mitochondria Different-Phenotype (%): 1%
  Population Mitotic Cells (%): 54% and 72%
  Population Normal (%): 100%
  Population Pyknosed Nuclei (%): 25% and 20%
  Population Tubulin-Different-Phenotype (%): 28% and 21%
  Total Cell Count: 135 and 214
Fibroblast; [2]
  Population Apoptotic (%): 33% and 30%
  Population Fragmented Nuclei (%): 14% and 12%
  Population Healthy Nuclei (%): 58% and 67%
  Population Hoechst High Intensity Objects (%): 0%
  Population Membrane Permeable-Phenotype (%): 6% and 8%
  Population Mitochondria Different-Phenotype (%): 1% and 4%
  Population Mitotic Cells (%): 66% and 69%
  Population Normal (%): 99% and 100%
  Population Pyknosed Nuclei (%): 28% and 19%
  Population Tubulin-Different-Phenotype (%): 40% and 34%
  Total Cell Count: 151 and 132
Fibroblast; [3]
  Population Apoptotic (%): 50% and 52%
  Population Fragmented Nuclei (%): 15% and 10%
  Population Healthy Nuclei (%): 54% and 57%
  Population Hoechst High Intensity Objects (%): 0%
  Population Membrane Permeable-Phenotype (%): 7% and 15%
  Population Mitochondria Different-Phenotype (%): 5% and 0%
  Population Mitotic Cells (%): 50% and 47%
  Population Normal (%): 100%
  Population Pyknosed Nuclei (%): 29% and 31%
  Population Tubulin-Different-Phenotype (%): 28% and 24%
  Total Cell Count: 128 and 204
Fibroblast; [4]
  Population Apoptotic (%): 63% and 37%
  Population Fragmented Nuclei (%): 16% and 18%
  Population Healthy Nuclei (%): 47% and 57%
  Population Hoechst High Intensity Objects (%): 0%
  Population Membrane Permeable-Phenotype (%): 8% and 17%
  Population Mitochondria Different-Phenotype (%): 7% and 4%
  Population Mitotic Cells (%): 36% and 62%
  Population Normal (%): 100% and 99%
  Population Pyknosed Nuclei (%): 35% and 24%
  Population Tubulin-Different-Phenotype (%): 65% and 56%
  Total Cell Count: 145 and 143
Fibroblast; [5]
  Population Apoptotic (%): 75% and 69%
  Population Fragmented Nuclei (%): 10% and 13%
  Population Healthy Nuclei (%): 60% and 54%
  Population Hoechst High Intensity Objects (%): 0%
  Population Membrane Permeable-Phenotype (%): 15% and 14%
  Population Mitochondria Different-Phenotype (%): 0% and 2%
  Population Mitotic Cells (%): 24% and 30%
  Population Normal (%): 100% and 99%
  Population Pyknosed Nuclei (%): 28% and 31%
  Population Tubulin-Different-Phenotype (%): 32% and 24%
  Total Cell Count: 128 and 175
Fibroblast; [6]
  Population Apoptotic (%): 71% and 78%
  Population Fragmented Nuclei (%): 25% and 16%
  Population Healthy Nuclei (%): 46% and 54%
  Population Hoechst High Intensity Objects (%): 1% and 0%
  Population Membrane Permeable-Phenotype (%): 16% and 26%
  Population Mitochondria Different-Phenotype (%): 4%
  Population Mitotic Cells (%): 28% and 21%
  Population Normal (%): 98% and 99%
  Population Pyknosed Nuclei (%): 27% and 28%
  Population Tubulin-Different-Phenotype (%): 69% and 80%
  Total Cell Count: 143 and 134
HEK-293T; [1]
  Population Apoptotic (%): 40% and 48%
  Population Fragmented Nuclei (%): 4% and 3%
  Population Healthy Nuclei (%): 83% and 82%
  Population Hoechst High Intensity Objects (%): 7% and 5%
  Population Membrane Permeable-Phenotype (%): 3% and 4%
  Population Mitochondria Different-Phenotype (%): 15% and 22%
  Population Mitotic Cells (%): 59% and 51%
  Population Normal (%): 92% and 94%
  Population Pyknosed Nuclei (%): 11% and 14%
  Population Tubulin-Different-Phenotype (%): 56%
  Total Cell Count: 740 and 522
HEK-293T; [2]
  Population Apoptotic (%): 57% and 54%
  Population Fragmented Nuclei (%): 3% and 5%
  Population Healthy Nuclei (%): 83% and 81%
  Population Hoechst High Intensity Objects (%): 10% and 15%
  Population Membrane Permeable-Phenotype (%): 4% and 3%
  Population Mitochondria Different-Phenotype (%): 49% and 42%
  Population Mitotic Cells (%): 42% and 45%
  Population Normal (%): 89% and 84%
  Population Pyknosed Nuclei (%): 12%
  Population Tubulin-Different-Phenotype (%): 86% and 81%
  Total Cell Count: 426 and 429
HEK-293T; [3]
  Population Apoptotic (%): 39% and 56%
  Population Fragmented Nuclei (%): 8% and 4%
  Population Healthy Nuclei (%): 83% and 85%
  Population Hoechst High Intensity Objects (%): 8% and 7%
  Population Membrane Permeable-Phenotype (%): 4%
  Population Mitochondria Different-Phenotype (%): 5% and 8%
  Population Mitotic Cells (%): 60% and 43%
  Population Normal (%): 91% and 92%
  Population Pyknosed Nuclei (%): 8% and 10%
  Population Tubulin-Different-Phenotype (%): 36% and 38%
  Total Cell Count: 1214 and 697
HEK-293T; [4]
  Population Apoptotic (%): 44% and 68%
  Population Fragmented Nuclei (%): 2% and 7%
  Population Healthy Nuclei (%): 84% and 79%
  Population Hoechst High Intensity Objects (%): 9% and 18%
  Population Membrane Permeable-Phenotype (%): 4% and 3%
  Population Mitochondria Different-Phenotype (%): 53% and 59%
  Population Mitotic Cells (%): 55% and 31%
  Population Normal (%): 90% and 81%
  Population Pyknosed Nuclei (%): 12% and 13%
  Population Tubulin-Different-Phenotype (%): 87% and 86%
  Total Cell Count: 385 and 376
HEK-293T; [5]
  Population Fragmented Nuclei (%): 15% and 8%
  Population Healthy Nuclei (%): 80% and 87%
  Population Hoechst High Intensity Objects (%): 10% and 9%
  Population Membrane Permeable-Phenotype (%): 6% and 3%
  Population Mitochondria Different-Phenotype (%): 0% and 2%
  Population Mitotic Cells (%): 90% and 68%
  Population Normal (%): 89% and 90%
  Population Pyknosed Nuclei (%): 3%
  Population Tubulin-Different-Phenotype (%): 19% and 22%
  Total Cell Count: 2956 and 1428
HEK-293T; [6]
  Population Apoptotic (%): 67% and 74%
  Population Fragmented Nuclei (%): 7% and 14%
  Population Healthy Nuclei (%): 78% and 66%
  Population Hoechst High Intensity Objects (%): 14% and 24%
  Population Membrane Permeable-Phenotype (%): 4%
  Population Mitochondria Different-Phenotype (%): 66% and 58%
  Population Mitotic Cells (%): 32% and 25%
  Population Normal (%): 85% and 75%
  Population Pyknosed Nuclei (%): 14% and 19%
  Population Tubulin-Different-Phenotype (%): 94% and 82%
  Total Cell Count: 296 and 264
U2OS; [1]
  Population Apoptotic (%): 75% and 39%
  Population Healthy Nuclei (%): 62% and 82%
  Population Hoechst High Intensity Objects (%): 2% and 0%
  Population Mitochondria Different-Phenotype (%): 0% and 1%
  Population Mitotic Cells (%): 25% and 60%
  Population Normal (%): 97% and 100%
  Population Pyknosed Nuclei (%): 10% and 12%
  Population Tubulin-Different-Phenotype (%): 52% and 81%
U2OS; [2]
  Population Apoptotic (%): 66% and 45%
  Population Healthy Nuclei (%): 56% and 80%
  Population Hoechst High Intensity Objects (%): 0%
  Population Membrane Permeable-Phenotype (%): 4% and 5%
  Population Mitochondria Different-Phenotype (%): 0% and 2%
  Population Mitotic Cells (%): 33% and 54%
  Population Normal (%): 100%
  Population Pyknosed Nuclei (%): 7% and 13%
  Population Tubulin-Different-Phenotype (%): 40% and 41%
U2OS; [3]
  Population Apoptotic (%): 100% and 56%
  Population Healthy Nuclei (%): 58% and 88%
  Population Hoechst High Intensity Objects (%): 3% and 0%
  Population Mitochondria Different-Phenotype (%): 8% and 0%
  Population Normal (%): 96% and 100%
  Population Pyknosed Nuclei (%): 4% and 7%
  Population Tubulin-Different-Phenotype (%): 59% and 82%
U2OS; [4]
  Population Apoptotic (%): 57% and 52%
  Population Healthy Nuclei (%): 65% and 78%
  Population Hoechst High Intensity Objects (%): 0%
  Population Membrane Permeable-Phenotype (%): 3% and 4%
  Population Mitochondria Different-Phenotype (%): 0% and 5%
  Population Mitotic Cells (%): 42% and 47%
  Population Normal (%): 100%
  Population Pyknosed Nuclei (%): 14% and 16%
  Population Tubulin-Different-Phenotype (%): 40% and 47%
U2OS; [5]
  Population Apoptotic (%): 33% and 36%
  Population Healthy Nuclei (%): 65% and 90%
  Population Hoechst High Intensity Objects (%): 3% and 0%
  Population Membrane Permeable-Phenotype (%): 10% and 1%
  Population Mitochondria Different-Phenotype (%): 10% and 0%
  Population Mitotic Cells (%): 66% and 63%
  Population Normal (%): 96% and 100%
  Population Pyknosed Nuclei (%): 9% and 6%
  Population Tubulin-Different-Phenotype (%): 72% and 84%
U2OS; [6]
  Population Apoptotic (%): 79% and 66%
  Population Fragmented Nuclei (%): 5% and 15%
  Population Healthy Nuclei (%): 81% and 70%
  Population Hoechst High Intensity Objects (%): 0%
  Population Membrane Permeable-Phenotype (%): 4% and 2%
  Population Mitochondria Different-Phenotype (%): 3% and 2%
  Population Mitotic Cells (%): 20% and 33%
  Population Normal (%): 100%
  Population Pyknosed Nuclei (%): 13%
  Population Tubulin-Different-Phenotype (%): 58% and 34%
